The source made the active and inactive calls. No cut-off for these calls is given here.
Experiments:
[1] = tested on: Influenza A virus; assay: Antiviral activity against Influenza virus A/Puerto Rico/8/34 H1N1 infected in dog MDCK cells at 10 ug/mL incubated for 8 hrs post-infection followed by compound washout measured after 24 hrs by hemagglutininating unit assay relative to control; type: functional, A/Puerto Rico/8/1934(H1N1)
How it was run: (§1)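 Compound added to PR8-infected MDCK cells immediately after virus challenge, then removed at 2, 4, 6, 8 or 24 h p.i. Supernatant virus yield was measured by HAU at 24 h p.i. and expressed as a percentage of DMSO-treated control infected cells. Means of two experiments, each in duplicate.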

[2] = target: Protein kinase C (PKC) (Homo sapiens) (UniProt O94806+P41743+P17252+P05129+Q05655+P05771+Q05513+Q02156+P24723+Q15139+Q04759); assay: Inhibition of PKC-mediated ERK1 phosphorylation in human NCI-H292 cells infected with Influenza virus A/Puerto Rico/8/34 H1N1 measured at 6 hrs post-infection by immunoblotting analysis; type: cell-based
How it was run: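 NCI-H292 cells, mock- or PR8-infected at 1 M.O.I., were treated and lysed 6 h p.i. Lysates were run on 10% SDS–PAGE and blotted with rabbit anti-phospho-PKD, -ERK1/2, -p38MAPK or -JNK antibodies. Membranes were then stripped and reprobed for the corresponding total proteins.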

[3] = tested on: Influenza A virus; assay: Antiviral activity against Influenza virus A/Puerto Rico/8/34 H1N1 infected in dog MDCK cells at 10 ug/mL incubated for 2 hrs post-infection followed by compound washout measured after 24 hrs by hemagglutininating unit assay; type: functional, organism-based; details: A/Puerto Rico/8/1934(H1N1); how it was run: as §1
[4] = tested on: Influenza A virus; assay: Antiviral activity against Influenza virus A/Puerto Rico/8/34 H1N1 infected in dog MDCK cells at 10 ug/mL incubated for 6 hrs post-infection followed by compound washout measured after 24 hrs by hemagglutininating unit assay relative to control; type: functional, A/Puerto Rico/8/1934(H1N1); how it was run: as §1
[5] = tested on: Influenza A virus; assay: Antiviral activity against Influenza virus A/Puerto Rico/8/34 H1N1 infected in dog MDCK cells at 10 ug/mL incubated for 24 hrs post-infection followed by compound washout measured after 24 hrs by hemagglutininating unit assay relative to control; type: functional, A/Puerto Rico/8/1934(H1N1); how it was run: as §1
[6] = tested on: Influenza A virus; assay: Antiviral activity against Influenza virus A/Puerto Rico/8/34 H1N1 infected in dog MDCK cells incubated overnight prior to infection followed by compound washout by hemagglutininating unit assay; type: functional, organism-based; details: A/Puerto Rico/8/1934(H1N1)
How it was run: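 Timing variants, each read by HAU of virus yield from MDCK cells: PR8 stock preincubated 1 h with compound before infection; compound present only during the 1 h adsorption; or cells pretreated overnight with washout just before viral challenge.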

[7] = tested on: Influenza A virus; assay: Antiviral activity against Influenza virus A/Puerto Rico/8/34 H1N1 infected in dog MDCK cells assessed as reduction in nucleoprotein expression at 10 ug/mL after 24 hrs by immunoblotting analysis relative to control; type: functional, organism-based; details: A/Puerto Rico/8/1934(H1N1)
How it was run: (§2)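 PR8-infected MDCK cells, untreated or treated, were lysed at 24 h. Homogenates were run on 12% gels under reducing conditions, blotted to nitrocellulose and probed with goat polyclonal anti-influenza antibodies. Densitometry was expressed as the ratio of each viral protein to actin, relative to untreated infected cells.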

[8] = tested on: Influenza A virus; assay: Antiviral activity against Influenza virus A/Puerto Rico/8/34 H1N1 infected in dog MDCK cells assessed as reduction in neuraminidase expression at 10 ug/mL after 24 hrs by immunoblotting analysis relative to control; type: functional, A/Puerto Rico/8/1934(H1N1); parameters: scale not given: the % may be the effect or the level left; how it was run: as §2
[9] = tested on: Influenza A virus; assay: Antiviral activity against Influenza virus A/Puerto Rico/8/34 H1N1 infected in dog MDCK cells assessed as reduction in hemagglutininin expression at 10 ug/mL after 24 hrs by immunoblotting analysis relative to control; type: functional, organism-based; details: A/Puerto Rico/8/1934(H1N1); how it was run: as §2
[10] = tested on: MDCK; assay: Inhibition of PKC/p38MAPK-mediated nuclear-cytoplasmic viral nucleoprotein export in dog MDCK cells infected with Influenza virus A/Puerto Rico/8/34 H1N1 measured at 8 hrs post-infection by inmmunofluorescence; type: cell-based; details: Canis lupus familiaris
How it was run: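 MDCK cells were infected with PR8 at 1 M.O.I. for single-cycle replication. At 8 h p.i. cells were fixed, permeabilized and stained with DAPI, then with anti-NP primary and FITC-conjugated secondary antibody. NP localization was assessed by fluorescence microscopy.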

[11] = tested on: MDCK; assay: Cytotoxicity against dog MDCK cells assessed as morphological alterations at 20 to 40 ug/mL incubated for 24 hrs followed by compound wash out measured after 24 hrs by microscopic analysis; type: cell-based, Canis lupus familiaris
How it was run: (§3)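 Confluent MDCK monolayers plated at 2×10^5/ml were treated after 24 h with compound at 5–40 μg/ml and incubated a further 24 h. Assessed by microscopic examination of morphology, Trypan blue exclusion for viability, and cell counts for multiplication rate.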

[12] = tested on: Influenza A virus; assay: Antiviral activity against Influenza virus A/Puerto Rico/8/34 H1N1 infected in dog MDCK cells at 10 ug/mL incubated for 4 hrs post-infection followed by compound washout measured after 24 hrs by hemagglutininating unit assay; type: functional, organism-based; details: A/Puerto Rico/8/1934(H1N1); how it was run: as §1
[13] = tested on: Influenza A virus; assay: Antiviral activity against Influenza virus A/Puerto Rico/8/34 H1N1 infected in dog MDCK cells assessed as reduction in matrix protein 1 expression at 10 ug/mL after 24 hrs by immunoblotting analysis relative to control; type: functional, organism-based; details: A/Puerto Rico/8/1934(H1N1); how it was run: as §2
[14] = tested on: Influenza A virus; assay: Antiviral activity against Influenza virus A/Puerto Rico/8/34 H1N1 infected in dog MDCK cells assessed as inhibition of viral replication at 10 ug/mL incubated at 1 hr post-infection measured after 24 hrs by hemagglutininating unit assay relative to control; type: functional; details: A/Puerto Rico/8/1934(H1N1)
How it was run: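 MDCK cells infected with PR8; 1 h after adsorption they were washed, and compound (5–20 μg/ml) or DMSO was added and kept on throughout. Virus released into the supernatant was titrated by HAU assay 24 h p.i. Yield is a percentage of control infected cells given 0.02% DMSO. Means of four experiments, each in duplicate.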

[15] = tested on: Influenza A virus; assay: Antiviral activity against Influenza virus A/Puerto Rico/8/34 H1N1 infected in dog MDCK cells at 20 ug/mL incubated for 8 hrs post-infection followed by compound washout measured after 24 hrs by hemagglutininating unit assay relative to control; type: functional, A/Puerto Rico/8/1934(H1N1); how it was run: as §1
[16] = tested on: Influenza A virus; assay: Antiviral activity against Influenza virus A/Puerto Rico/8/34 H1N1 infected in dog MDCK cells at 20 ug/mL incubated for 24 hrs post-infection followed by compound washout measured after 24 hrs by hemagglutininating unit assay relative to control; type: functional, A/Puerto Rico/8/1934(H1N1); how it was run: as §1
[17] = tested on: Influenza A virus; assay: Antiviral activity against Influenza virus A/Puerto Rico/8/34 H1N1 infected in dog MDCK cells assessed as reduction in hemagglutininin expression at 20 ug/mL after 24 hrs by immunoblotting analysis relative to control; type: functional, A/Puerto Rico/8/1934(H1N1); parameters: scale not given: the % may be the effect or the level left; how it was run: as §2
[18] = tested on: Influenza A virus; assay: Antiviral activity against Influenza virus A/Puerto Rico/8/34 H1N1 infected in dog MDCK cells assessed as reduction in neuraminidase expression at 20 ug/mL after 24 hrs by immunoblotting analysis relative to control; type: functional, A/Puerto Rico/8/1934(H1N1); parameters: scale not given: the % may be the effect or the level left; how it was run: as §2
[19] = tested on: Influenza A virus; assay: Antiviral activity against Influenza virus A/Puerto Rico/8/34 H1N1 infected in dog MDCK cells at 20 ug/mL incubated for 6 hrs post-infection followed by compound washout measured after 24 hrs by hemagglutininating unit assay relative to control; type: functional, A/Puerto Rico/8/1934(H1N1); how it was run: as §1
[20] = tested on: Influenza A virus; assay: Antiviral activity against Influenza virus A/Puerto Rico/8/34 H1N1 infected in dog MDCK cells assessed as reduction in nucleoprotein expression at 20 ug/mL after 24 hrs by immunoblotting analysis relative to control; type: functional, organism-based; details: A/Puerto Rico/8/1934(H1N1); how it was run: as §2
[21] = tested on: MDCK; assay: Cytotoxicity against dog MDCK cells assessed as morphological alterations at 40 ug/mL incubated for 24 hrs followed by compound wash out measured after 24 hrs by microscopic analysis; type: cell-based, Canis lupus familiaris; how it was run: as §3
[22] = tested on: Influenza A virus; assay: Antiviral activity against Influenza virus A/Puerto Rico/8/34 H1N1 infected in dog MDCK cells at 20 ug/mL incubated for 4 hrs post-infection followed by compound washout measured after 24 hrs by hemagglutininating unit assay; type: functional, organism-based; details: A/Puerto Rico/8/1934(H1N1); how it was run: as §1

O=C(/C=C/c1ccc(O)cc1)c1ccc(O)cc1O [ISOLIQUIRITIGENIN]
Activity [1]: 55% | inhibition [2]: inactive | Activity [3]: inactive | Activity [4]: 30% | Activity [5]: 75% | Activity [6]: inactive | Activity [7]: inactive | Activity [8]: 42% | Activity [9]: inactive | inhibition [10]: Active | Activity [11]: Toxic | Activity [12]: inactive | Activity [13]: inactive | inhibition at 10 µg/mL [14]: 75%

O=C1/C(=C/c2ccc(O)c(O)c2)COC/C1=C\c1ccc(O)c(O)c1
inhibition [2]: inactive | Activity [15]: 55% | Activity [6]: inactive | Activity [16]: 75% | Activity [17]: 25% | Activity [18]: 56% | Activity [19]: 30% | Activity [20]: Active | Activity [21]: Toxic | Activity [22]: inactive
